Screening results as filed in PubChem.
A selection: hits, their analogues and other compounds. The true share with any hit is near 2.9%.
SIRT5 inh: blocks human SIRT5 desuccinylation of peptide; inhibition, % at 15 µM; Purified SirT5, succinyl-peptide AMC, trypsin-coupled fluorescence; Q9NXA8; 330,000 compounds, 1.1% hits; in the data active means inhibition above about 15%; inconclusive means no clear call, values can overlap the other calls
ERAP1 HTS inh: inhibitors of human ERAP1 aminopeptidase; Q9NZ08; recombinant ERAP1, Leu-AMC fluorescence, 60 min; inhibition, % at 10.7 µM; 340,000 compounds, 0.15% hits; AID 652197;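 active means mean replicate inhibition of at least 30%, or all replicates individually reaching that 30% level; inactive means mean below 30% and not every replicate reaching it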;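 further: 0% = neutral control wells and 100% = L-leucinethiol positive control wells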
Target sequence (Q9NZ08 whole entry, looked up): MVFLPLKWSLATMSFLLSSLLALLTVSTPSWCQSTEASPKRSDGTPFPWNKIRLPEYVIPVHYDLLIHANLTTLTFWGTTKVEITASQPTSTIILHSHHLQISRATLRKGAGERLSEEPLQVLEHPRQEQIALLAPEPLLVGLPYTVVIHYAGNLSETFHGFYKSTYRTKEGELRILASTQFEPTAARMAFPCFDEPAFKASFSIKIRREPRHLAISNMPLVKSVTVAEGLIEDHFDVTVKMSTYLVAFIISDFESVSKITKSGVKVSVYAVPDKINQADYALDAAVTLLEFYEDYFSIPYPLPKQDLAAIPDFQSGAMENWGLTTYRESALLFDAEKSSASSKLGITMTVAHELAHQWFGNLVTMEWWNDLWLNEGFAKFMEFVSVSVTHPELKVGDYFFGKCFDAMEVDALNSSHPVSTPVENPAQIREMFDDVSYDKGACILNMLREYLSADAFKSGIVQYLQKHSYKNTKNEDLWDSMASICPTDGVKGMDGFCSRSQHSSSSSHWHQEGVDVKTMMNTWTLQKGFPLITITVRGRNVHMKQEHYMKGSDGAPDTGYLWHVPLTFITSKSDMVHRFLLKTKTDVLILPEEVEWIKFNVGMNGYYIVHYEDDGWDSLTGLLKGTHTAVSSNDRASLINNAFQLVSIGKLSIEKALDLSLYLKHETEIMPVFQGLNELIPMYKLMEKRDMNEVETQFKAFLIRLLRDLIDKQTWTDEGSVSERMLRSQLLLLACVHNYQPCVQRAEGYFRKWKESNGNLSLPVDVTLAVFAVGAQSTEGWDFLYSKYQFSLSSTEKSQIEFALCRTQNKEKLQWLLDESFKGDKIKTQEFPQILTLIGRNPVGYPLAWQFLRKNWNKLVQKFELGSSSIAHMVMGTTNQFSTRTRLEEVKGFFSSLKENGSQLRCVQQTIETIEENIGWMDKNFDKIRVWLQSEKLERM
DENV2 CPE: protects cells from dengue virus 2 cytopathic effect; DENV2-infected cells, cytopathic effect rescue, plate reader; CPE inhibition, % at 9.99 µM; 350,000 compounds, 1.7% hits; AID 651640; in the data active means CPE inhibition above about 20%, passing the limit was not always enough; inconclusive means no clear call, values can overlap the other calls; tested in BHK-21 cells;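 further: 0% = median of neutral control wells and 100% = median of positive control wells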
CAL PDZ FP-1: inhibitors of human CAL PDZ peptide binding; inhibition, % at 20 µM; AID 504414; purified CAL PDZ, TMR-peptide fluorescence polarization, 1 h; 330,000 compounds, 0.02% hits;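 active means highest replicate inhibition of at least 40%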;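 further: plate controls were DMSO neutral control wells for no effect and unlabeled competitor peptide control wells for full effect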
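Test system: tagged CAL PDZ domain / Buffer or medium: sodium phosphate/NaCl buffer pH 7.4 with TCEP, IgG, Thesit / Reagent: TMR-labelled reporter peptide T*-PRC34 bound in PDZ groove / Compound dosing: single point, 20 µM / Schedule: 1 h incubation at room temperature before polarization reading / Technique: fluorescence polarization (mP) / Benchmarks: unlabelled peptide, DMSO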
S100A4 inh HTS: S100A4-myosin IIA interaction inhibition | AID 652163 | S100A4/TAMRA-MyoIIA peptide fluorescence polarization | P26447 | 360,000 compounds, 0.14% hits | inhibition, % at 10.7 µM;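 active means mean inhibition of at least 70% across replicates, with every replicate also reaching that level; inconclusive means mean inhibition reaches 70% but some replicates fall short; inactive means mean inhibition below 70%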
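Test system: S100A4 monomer protein; Medium: HEPES pH 7.2 with CaCl2, KCl, NaCl, DTT, Triton; Probe or stimulus: TAMRA-labelled myosin IIA heavy-chain peptide probe, 5 nM; Doses: one dose per compound; Times: polarization read 5 min after assay mix addition, stable 5–60 min; Benchmarks: neutral control DMSO, positive control TFP.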
CAL PDZ FP-2: blocks peptide binding to the human CAL PDZ domain; 300,000 compounds, 0.92% hits; purified CAL PDZ, TMR-peptide fluorescence polarization, 1 h; inhibition, % at 24.9 µM;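 active means mean inhibition of at least 30% with at least half of replicates also reaching 30%; inconclusive means no clear call, values can overlap the other calls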;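 further: 0% = DMSO neutral control and 100% = excess unlabeled competitor peptide PRC23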
* hit, by the source's call; ? = inconclusive; . = no result shown.

SMILES | SIRT5 inh | ERAP1 HTS inh | DENV2 CPE | CAL PDZ FP-1 | S100A4 inh HTS | CAL PDZ FP-2
O=C(C1CCCC1)N1CC2(C1)[C@H](c1ccccc1)[C@H](CO)N2C(=O)CC1CC1 | 0 | . | -6 | . | -10 | .
Cc1cccc(-c2noc(CN(C)C(=O)c3ccco3)n2)c1 | 52* | -3 | -9 | -1 | 0 | -1
CN(C[C@@H]1N[C@H](CO)[C@@H]1c1ccc(C2=CCCC2)cc1)S(C)(=O)=O | 16* | 0 | 4 | . | -1 | .
Cc1ccc2c(CN3CCCc4ccccc43)cc(=O)oc2c1C | . | . | . | . | . | 49*
CCCN1[C@H](C(=O)OC)[C@@H](CO)[C@@H]2Cn3c(ccc(-c4cccc(C(=O)N(C)C)c4)c3=O)[C@@H]21 | 11 | -2 | 4 | . | 3 | .
COc1ccc(NC(=O)[C@@H]2CC=C[C@@H]3CCN(Cc4ccc(Cl)c(Cl)c4)C(=O)[C@@H]32)cc1 | 1 | 1 | -5 | -2 | 1 | 0
CS(=O)(=O)N(CC(=O)N1CCN(Cc2ccccc2)CC1)c1cccc(F)c1 | 19* | -6 | -6 | -1 | -3 | .
CCc1ccc(NC(=O)C2CCCN(S(=O)(=O)c3cccnc3)C2)cc1 (centres undefined) | 8 | 2 | 3 | -2 | -1 | 3
COc1ccc2c(=O)c3c(=O)n(Cc4ccco4)c(-c4ccco4)nc3oc2c1 | . | . | . | -5 | . | -3
O=C(NC[C@@H]1N[C@@H](CO)[C@@H]1c1ccccc1)c1ccccc1F | 0 | . | 29* | . | -8 | .
CCc1ccccc1N1C(=O)CC(Sc2nccc(C)n2)C1=O (centres undefined) | -1 | 0 | 1 | . | 4 | 100*
NC(=O)c1ccc(-c2nnc(Nc3ccc(S(N)(=O)=O)cc3)c3ccccc23)cc1 | -5 | -2 | -2 | . | -2 | 66*
CCc1nnc(NC(=O)c2cc(C)nc3ccccc23)s1 | -5 | -2 | . | -1 | 3 | 65*
CN(C)C(=O)[C@@H]1[C@@H](CO)[C@@H]2Cn3c(ccc(C4=CCCC4)c3=O)[C@H]1N2CC1CCOCC1 | -4 | 0 | 4 | . | -6 | .
C/C=C/c1cnc2c(c1)C(=O)N([C@@H](C)CO)C[C@H](C)[C@@H](CN(C)S(=O)(=O)c1cn(C)cn1)O2 | -13 | 0 | -1 | . | 19 | .
COCC#Cc1cnc2c(c1)C(=O)N([C@H](C)CO)C[C@H](C)[C@@H](CN(C)C(=O)c1cccnc1)O2 | -5 | 2 | -10 | . | -7 | .
O=C(O)C1=C[C@@H](c2ccc3c(c2)Cc2ccccc2-3)C[C@@H](OCc2ccc(CO)cc2)O1 | -9 | -1 | 15 | . | 6 | .
S=c1nccc(-c2ccc(Cl)cc2)[nH]1 | -1 | -1 | 3 | . | 5 | .
NC(=S)N=Nc1c(O)cc(O)c2[nH]c(=O)ccc12 | 10 | 52* | 4 | 5 | -3 | 3
Cc1nc(NCCCN2CCOCC2)c2cnn(-c3ccccc3)c2n1 | 0 | -5 | 1 | -1 | -21 | 36*
COc1ccc(NC(=O)N2[C@@H]3CNC[C@H]2C3c2ccc(/C=C/c3ccccc3)cc2)cc1 (some centres undefined) | 3 | -3 | 25* | . | 11 | .
C[C@@H]1CN([C@@H](C)CO)C(=O)c2c(c3ccccc3n2C)-c2ccccc2CO[C@@H]1CN(C)C(=O)[C@H](C)c1ccccc1 | 20* | -5 | -19 | . | -31 | .
Nn1c(SCCOc2ccc(Cl)cc2)nnc1-c1cccnc1 | -3 | 47* | -2 | 0 | 2 | -5
O=C(Nc1ccc(Cl)cc1)N(CCCN1CCOCC1)Cc1cccs1 | -3 | 2 | 26* | -2 | -1 | .
CC(C)CC#Cc1ccc([C@@H]2[C@H](CO)N3C(=O)CN(C(=O)Cc4ccccc4)C[C@@H]23)cc1 | -2 | 6 | -5 | . | -1 | .
Cc1ccc(S(=O)(=O)N2CCOCC2)cc1NC(=O)COC(=O)c1ccc(OCc2c(C)noc2C)cc1 | -8 | 3 | 18 | -1 | 0 | 4
